Data reported in ChEMBL document CHEMBL1156973, “(-)-Carbodine: enantiomeric synthesis and in vitro antiviral activity against various strains of influenza virus including H5N1 (avian influenza) and novel 2009 H1N1 (swine flu)” (Bioorg Med Chem Lett, 2010).

What was measured:
[1] = Selectivity ratio of IC50 for MDCK cells to EC50 for Influenza A virus Solomon Islands/03/2006/H1N1 by neutral red dye uptake assay; format: ADME, cell-based; settings: dog; for selectivity ratio: MDCK cells, read-out: Ratio IC50/EC50
How it was run: (§1)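 Neutral red uptake in MDCK cells: IC50 (50% inhibition of uninfected cells) divided by EC50 (50% inhibition of virus effect), both from replicate serial-dilution assays.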

[2] = test system: Influenza A virus (A/Puerto Rico/8/1934(H1N1)); test: Antiviral activity against Influenza A virus Solomon Islands/03/2006/H1N1 infected MDCK cells after 3 days by virus yield reduction assay; format: functional, Influenza A virus (A/Solomon Islands/3/2006(H1N1)); settings: Influenza A virus, MDCK, 72 h
How it was run: (§2)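 Yield reduction assay: MDCK cells got serial compound dilutions and ≤300 CCID50 virus, in triplicate. Progeny virus was titrated. EC90 is the concentration reducing the infectious titer by 90%, as the mean of triplicates.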

[3] = test system: Influenza A virus; test: Antiviral activity against Influenza A virus Vietnam/1203/ 2004H/H5N1 infected MDCK cells assessed as inhibition of virus-induced cytopathic effect after 3 days; format: functional, organism-based, A/Viet Nam/1203/2004(H5N1)
[4] = Selectivity ratio of IC50 for MDCK cells to EC50 for inhibition of virus-induced cytopathic effect of Influenza B virus Malaysia/2506/2004; format: cell-based; settings: dog, MDCK cells; read-out: Ratio IC50/EC50
How it was run: (§3)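 IC50 (50% inhibition of uninfected MDCK cells) divided by EC50 (concentration reducing virus-induced CPE by 50%, scored visually), both from replicate serial-dilution assays.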

[5] = test system: H5N1 subtype; test: Antiviral activity against Influenza A virus Duck/MN/1525/81/H5N1 infected MDCK cells after 3 days by virus yield reduction assay; format: functional, Influenza A virus (A/duck/Minnesota/1525/1981(H5N1)); settings: Influenza A virus, MDCK, 72 h
[6] = test system: Influenza A virus; test: Antiviral activity against Influenza A virus Vietnam/1203/ 2004H/H5N1 infected MDCK cells after 3 days by virus yield reduction assay; format: functional, A/Viet Nam/1203/2004(H5N1)
[7] = test system: Influenza B virus; test: Antiviral activity against Influenza B virus Malaysia/2506/2004 infected MDCK cells assessed as inhibition of virus-induced cytopathic effect after 3 days; format: functional, organism-based, B/Malaysia/2506/2004; settings: Influenza B virus, B/Malaysia/2506/2004, MDCK, 72 h
How it was run: (§4)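 Triplicate MDCK (ATCC CCL-34) wells got serial dilutions of compound. They were then inoculated with ≤300 CCID50, enough for ~100% CPE in control wells within 3 days, using the same inoculum for all replicates. CPE was scored visually. EC50 is the concentration reducing CPE by 50%, as the mean of triplicates.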

[8] = Selectivity ratio of IC50 for MDCK cells to EC90 for Influenza B virus Malaysia/2506/2004 by virus yield reduction assay; format: ADME, cell-based; settings: dog; for selectivity ratio: MDCK cells
How it was run: (§5)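 IC50 (50% inhibition of uninfected MDCK cells) divided by EC90 (concentration reducing the infectious virus titer by 90% in the yield reduction assay).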

[9] = Selectivity ratio of IC50 for MDCK cells to EC90 for Influenza A virus Wisconsin/67/2005/H3N2 by virus yield reduction assay; format: ADME, cell-based; settings: dog, MDCK cells; how it was run: as §5
[10] = test system: Influenza A virus; test: Antiviral activity against Influenza A virus Wisconsin/67/2005/H3N2 infected MDCK cells assessed as inhibition of virus-induced cytopathic effect after 3 days; format: functional, organism-based, Influenza A virus (A/Wisconsin/67/2005(H3N2)); settings: Influenza A virus, MDCK, 72 h; how it was run: as §4
[11] = Selectivity ratio of IC50 for MDCK cells to EC90 for Influenza A virus Vietnam/1203/ 2004H/H5N1 by virus yield reduction assay; format: ADME, cell-based; settings: dog; for selectivity ratio: MDCK cells; how it was run: as §5
[12] = test system: H5N1 subtype; test: Antiviral activity against Influenza A virus Hong Kong/213/2003/H5N1 infected MDCK cells assessed as inhibition of virus-induced cytopathic effect after 3 days; format: functional, organism-based, Influenza A virus (A/Hong Kong/213/2003(H5N1)); settings: 72 h
[13] = test system: Influenza A virus; test: Antiviral activity against Influenza A virus Vietnam/1203/ 2004H/H5N1 infected MDCK cells after 42 to 46 hrs by neutral red dye uptake assay; format: functional, organism-based, A/Viet Nam/1203/2004(H5N1); settings: Influenza A virus, A/Viet Nam/1203/2004(H5N1), MDCK
[14] = test system: Influenza A virus; test: Antiviral activity against Influenza A virus California/07/2009 /H1N1 infected MDCK cells after 42 to 46 hrs by neutral red dye uptake assay; format: functional, organism-based, A/California/07/2009(H1N1); settings: Influenza A virus, A/California/07/2009(H1N1), MDCK
[15] = Selectivity ratio of IC50 for MDCK cells to EC50 for inhibition of virus-induced cytopathic effect of Influenza A virus Wisconsin/67/2005/H3N2; format: cell-based; settings: dog, MDCK cells; read-out: Ratio IC50/EC50; how it was run: as §3
[16] = Selectivity ratio of IC50 for MDCK cells to EC50 for Influenza A virus Wisconsin/67/2005/H3N2 by neutral red dye uptake assay; format: ADME, cell-based; settings: dog; for selectivity ratio: MDCK cells, read-out: Ratio IC50/EC50; how it was run: as §1
[17] = test system: H5N1 subtype; test: Antiviral activity against Influenza A virus Gull/PA/4175/83/H5N1 infected MDCK cells after 3 days by virus yield reduction assay; format: functional, Influenza A virus (A/gull/Pennsylvania/4175/83(H5N1)); settings: 72 h
[18] = Selectivity ratio of IC50 for MDCK cells to EC90 for Influenza A virus Gull/PA/4175/83/H5N1 by virus yield reduction assay; format: ADME, cell-based; settings: dog; how it was run: as §5
[19] = Antiviral activity against Influenza A virus Solomon Islands/03/2006/H1N1 infected MDCK cells assessed as inhibition of virus-induced cytopathic effect after 3 days; format: functional, organism-based, Influenza A virus (A/Solomon Islands/3/2006(H1N1)); how it was run: as §4
[20] = Selectivity ratio of IC50 for MDCK cells to EC50 for inhibition of virus-induced cytopathic effect of Influenza A virus Duck/MN/1525/81/H5N1; format: cell-based; settings: dog, MDCK cells; read-out: Ratio IC50/EC50; how it was run: as §3
[21] = test system: Influenza B virus; test: Antiviral activity against Influenza B virus Malaysia/2506/2004 infected MDCK cells after 3 days by virus yield reduction assay; format: functional, B/Malaysia/2506/2004; how it was run: as §2
[22] = test system: MDCK; test: Cytotoxicity against MDCK cells after 3 days by neutral red dye uptake assay; format: cell-based; settings: Canis lupus familiaris, 72 h
How it was run: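 Uninfected MDCK cells in replicate wells were exposed to serial compound dilutions and cell viability was read by neutral red uptake. IC50 is the drug concentration giving 50% cell inhibition without virus.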

[23] = Selectivity ratio of IC50 for MDCK cells to EC50 for inhibition of virus-induced cytopathic effect of Influenza A virus Solomon Islands/03/2006/H1N1; format: cell-based; settings: dog; for selectivity ratio: MDCK cells, read-out: Ratio IC50/EC50; how it was run: as §3
[24] = Selectivity ratio of IC50 for MDCK cells to EC90 for Influenza A virus Duck/MN/1525/81/H5N1 by virus yield reduction assay; format: ADME, cell-based; settings: dog, MDCK cells; how it was run: as §5
[25] = Selectivity ratio of IC50 for MDCK cells to EC90 for Influenza A virus California/07/2009 /H1N1 by virus yield reduction assay; format: ADME, cell-based; settings: dog, MDCK cells; how it was run: as §5
[26] = Selectivity ratio of IC50 for MDCK cells to EC50 for Influenza B virus Malaysia/2506/2004 by neutral red dye uptake assay; format: ADME, cell-based; settings: dog, MDCK cells; read-out: Ratio IC50/EC50; how it was run: as §1
[27] = Selectivity ratio of IC50 for MDCK cells to EC50 for Influenza A virus Gull/PA/4175/83/H5N1 by neutral red dye uptake assay; format: ADME, cell-based; settings: dog, MDCK cells; read-out: Ratio IC50/EC50; how it was run: as §1
[28] = test system: H5N1 subtype; test: Antiviral activity against Influenza A virus Duck/MN/1525/81/H5N1 infected MDCK cells after 42 to 46 hrs by neutral red dye uptake assay; format: functional, organism-based, Influenza A virus (A/duck/Minnesota/1525/1981(H5N1))
[29] = Selectivity ratio of IC50 for MDCK cells to EC50 for inhibition of virus-induced cytopathic effect of Influenza A virus Hong Kong/213/2003/H5N1; format: cell-based; settings: dog, read-out: Ratio IC50/EC50; how it was run: as §3
[30] = test system: H5N1 subtype; test: Antiviral activity against Influenza A virus Duck/MN/1525/81/H5N1 infected MDCK cells assessed as inhibition of virus-induced cytopathic effect after 3 days; format: functional, organism-based, Influenza A virus (A/duck/Minnesota/1525/1981(H5N1)); settings: Influenza A virus, MDCK, 72 h
[31] = test system: H5N1 subtype; test: Antiviral activity against Influenza A virus Hong Kong/213/2003/H5N1 infected MDCK cells after 3 days by virus yield reduction assay; format: functional, Influenza A virus (A/Hong Kong/213/2003(H5N1)); settings: Influenza A virus, MDCK, 72 h
[32] = Influenza A virus, A/Viet Nam/1203/2004(H5N1), MDCK
[33] = Influenza B virus, B/Malaysia/2506/2004, MDCK, 72 h

## Nc1ccn([C@@H]2C[C@H](CO)[C@@H](O)[C@H]2O)c(=O)n1
[1]; mdck
  Ratio IC50/EC50: > 690
[2]
  EC90: 1.3 µM
[3]; [32]
  EC50: 0.8 µM
[4]
  selectivity ratio: > 690
[5]
  EC90: 10.5 µM
[6]
  EC90: 5.7 µM
[7]
  EC50: 0.6 µM
[8]; mdck
  Ratio: > 276
[9]
  selectivity ratio: > 166
[10]
  EC50: 1.6 µM
[11]; mdck
  Ratio: > 73
[12]
  EC50: 0.7 µM
[13]
  EC50: 1.5 µM
[14]
  EC50: 1.6 µM
[15]
  selectivity ratio: > 259
[16]; mdck
  Ratio IC50/EC50: > 207
[17]
  EC90: 1.6 µM
[18]
  selectivity ratio: > 259
[19]; mdck
  EC50: 0.7 µM
[20]
  selectivity ratio: > 230
[21]
  EC90: 1.5 µM
[22]
  IC50: > 414 µM
[23]; mdck
  Ratio IC50/EC50: > 591
[24]
  selectivity ratio: > 39
[25]
  selectivity ratio: > 109
[26]
  selectivity ratio: > 518
[27]
  selectivity ratio: > 414
[28]; mdck
  EC50: 2 µM
[29]
  selectivity ratio: > 591
[30]
  EC50: 1.8 µM
[31]
  EC90: 2.1 µM

## Nc1ccn([C@H]2C[C@@H](CO)[C@H](O)[C@@H]2O)c(=O)n1
[1]
  selectivity ratio: < 10
[2]
  EC90: > 41 µM
[3]; [32]
  EC50: > 41 µM
[4]
  selectivity ratio: < 10
[5]
  EC90: > 414 µM
[6]; [32]
  EC90: > 41 µM
[7]
  EC50: > 41 µM
[8]
  selectivity ratio: < 10
[9]
  selectivity ratio: < 10
[10]
  EC50: > 41 µM
[11]
  selectivity ratio: < 10
[12]
  EC50: > 41 µM
[13]
  EC50: > 41 µM
[14]
  EC50: > 414 µM
[15]
  selectivity ratio: < 10
[16]
  selectivity ratio: < 10
[17]
  EC90: > 41 µM
[18]
  selectivity ratio: < 10
[19]; Influenza A virus, MDCK, 72 h
  EC50: > 41 µM
[20]
  selectivity ratio: 1
[21]; [33]
  EC90: > 41 µM
[22]
  IC50: > 414 µM
[23]
  selectivity ratio: < 10
[24]
  selectivity ratio: 1
[25]
  selectivity ratio: 1
[26]
  selectivity ratio: < 10
[27]
  selectivity ratio: < 10
[28]; Influenza A virus, MDCK
  EC50: > 414 µM
[29]
  selectivity ratio: < 10
[30]
  EC50: > 414 µM
[31]
  EC90: > 41 µM

## NC(=O)c1ncn([C@@H]2O[C@H](CO)[C@@H](O)[C@H]2O)n1 [RIBAVIRIN]
[1]
  selectivity ratio: > 52
[2]
  EC90: 27 µM
[3]; mdck
  EC50: 8.4 µM
[4]
  selectivity ratio: > 128
[5]
  EC90: 43.6 µM
[6]; [32]
  EC90: 11.6 µM
[7]
  EC50: 10.2 µM
[8]
  selectivity ratio: > 59
[9]
  selectivity ratio: > 60
[10]
  EC50: 16.4 µM
[11]
  selectivity ratio: > 113
[12]
  EC50: 4.3 µM
[13]
  EC50: 13.9 µM
[14]
  EC50: 19.4 µM
[15]
  selectivity ratio: > 80
[16]
  selectivity ratio: > 65
[17]
  EC90: 20.3 µM
[18]
  selectivity ratio: > 65
[19]; Influenza A virus, MDCK, 72 h
  EC50: 23.3 µM
[20]
  selectivity ratio: > 37
[21]; [33]
  EC90: 22.2 µM
[22]
  IC50: > 1310 µM
[23]
  selectivity ratio: > 56
[24]
  selectivity ratio: > 30
[25]
  selectivity ratio: > 101
[26]
  selectivity ratio: > 67
[27]
  selectivity ratio: > 48
[28]; Influenza A virus, MDCK
  EC50: 32.5 µM
[29]
  selectivity ratio: > 305
[30]
  EC50: 35.4 µM
[31]
  EC90: 16.8 µM
